Reference: ChEMBL document CHEMBL1649111, “Restoration of susceptibility of intracellular methicillin-resistant Staphylococcus aureus to beta-lactams: comparison of strains, cells, and antibiotics” (Antimicrob Agents Chemother, 2008)
In brackets after ≈: the same amount, converted by molar mass.

Legend:
Staphylococcus aureus [1] = test: (§1) Antimicrobial activity against hospital acquired methicillin-resistant Staphylococcus aureus N4120032 obtained from wound infection of patient infected in human THP-1 cells assessed as increase in bacterial count from original inoculum at low compound concentration after 24 hrs at pH 5.5; format: functional
Outline: (§2)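 Bacteria phagocytosed by unactivated human THP-1 macrophages, then incubated 24 h with extracellular antibiotic at about 0.01× to 100× the pH 5.5 broth MIC. CFU per mg cell protein counted against the original inoculum, n = 3. A Hill-equation fit (slope factor 1) gave Emin and Emax, extrapolated to infinitely low and high concentration, and EC50. Static concentration was graphically interpolated.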

Staphylococcus aureus [2] = test: Antimicrobial activity against hospital acquired methicillin-resistant and vancomycin-intermediate Staphylococcus aureus NRS126 obtained from patient with bloodstream infection by broth microdilution method at pH 7.4; format: functional
Outline: (§3)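 Minimal inhibitory concentration by broth microdilution at pH 7.4, read in mg/liter. The MRSA genotype was confirmed by mecA PCR, and the SCCmec subgroup was assigned by multiplex PCR.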

Staphylococcus aureus [3] = test: Antimicrobial activity against intracellular hospital acquired methicillin-resistant Staphylococcus aureus ATCC 33591 infected in human keratinocytes assessed as decrease in bacterial count from original inoculum at high compound concentration after 24 hrs at pH 7.4; format: functional
Outline: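 Primary human skin keratinocytes or Calu-3 bronchial epithelial cells, given an inoculum of 5 × 10⁷ to 1 × 10⁸ bacteria/ml and 2 h for internalization. Post-phagocytosis load 1.5 × 10⁶ to 3.0 × 10⁶ CFU per mg cell protein. Cloxacillin dose range in mg/liter for 24 h, n = 3. Hill-derived Emin, Emax and EC50; static concentration interpolated.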

Staphylococcus aureus [4] = test: Antimicrobial activity against hospital acquired methicillin-resistant and vancomycin-intermediate Staphylococcus aureus NRS126 obtained from bloodstream infection of patient infected in human THP-1 cells assessed as decrease in bacterial growth after 24 hrs at pH 5.5; format: functional, organism-based; conditions: NRS126, THP-1, 24 h; outline: as §2
Staphylococcus aureus [5] = test: as §1, with “Panton-valentine leukocidin positive community” for “hospital”, “N4090440” for “N4120032”, “decrease” for “increase”, “high” for “low”; format: functional; outline: as §2
Staphylococcus aureus [6] = test: Antimicrobial activity against beta-lactamase negative methicillin-susceptible Staphylococcus aureus ATCC 25923 infected in human THP-1 cells assessed as decrease in bacterial growth after 24 hrs at pH 5.5; format: functional, organism-based; conditions: ATCC 25923, THP-1, 24 h; outline: as §2
Staphylococcus aureus [7] = test: Antimicrobial activity against constitutive beta-lactamase negative methicillin-resistant Staphylococcus aureus COL NRS100 by broth microdilution method at pH 5.5; format: functional
Staphylococcus aureus [8] = test: Antimicrobial activity against beta-lactamase negative methicillin-susceptible Staphylococcus aureus ATCC 25923 infected in human THP-1 cells assessed as increase in bacterial count from original inoculum at low compound concentration after 24 hrs at pH 5.5; format: functional
Outline: (§4)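 MSSA ATCC 25923 phagocytized by unactivated THP-1 macrophages; extracellular antibiotic from about 0.01× to 100× the broth MIC at pH 5.5, with gentamicin 0.5 mg/liter to block extracellular growth. CFU per mg cell protein counted at 24 h vs. original inoculum (n = 3). A Hill equation (slope factor 1) gives Emin/Emax, extrapolated to infinitely low/high concentration. Static concentration is read by graphical interpolation.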

Staphylococcus aureus [9] = test: Antimicrobial activity against Panton-valentine leukocidin positive community acquired methicillin-resistant Staphylococcus aureus N4042228 infected in human THP-1 cells assessed as increase in bacterial count from original inoculum at low compound concentration after 24 hrs at pH 5.5; format: functional; outline: as §2
Staphylococcus aureus [10] = test: Antimicrobial activity against constitutive beta-lactamase negative methicillin-resistant Staphylococcus aureus COL NRS100 by broth microdilution method at pH 7.4; format: functional
Staphylococcus aureus [11] = test: Antimicrobial activity against hospital acquired methicillin-resistant Staphylococcus aureus ATCC 33591 by broth microdilution method at pH 5.5; format: functional
Staphylococcus aureus [12] = test: Antimicrobial activity against hospital acquired methicillin-resistant Staphylococcus aureus HMC546 by broth microdilution method at pH 5.5; format: functional
Staphylococcus aureus [13] = test: Bacteriostatic activity against hospital acquired methicillin-resistant Staphylococcus aureus ATCC 33591 infected in human THP-1 cells assessed as decrease in bacterial growth after 24 hrs at pH 5.5; format: functional
Outline: (§5)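 Human THP-1 macrophages infected with each S. aureus strain. Cloxacillin added extracellularly at about 0.01× to 100× the broth MIC measured at pH 5.5, with gentamicin 0.5 mg/liter to stop extracellular growth. Incubated 24 h. CFU counted per mg cell protein as change from the post-phagocytosis inoculum, n = 3. Emin, Emax and EC50 from a Hill fit; static concentration by graphical interpolation.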

Staphylococcus aureus [14] = test: Antimicrobial activity against beta-lactamase negative methicillin-susceptible Staphylococcus aureus ATCC 25923 infected in human THP-1 cells assessed as decrease in bacterial count from original inoculum at high compound concentration after 24 hrs at pH 5.5; format: functional; outline: as §4
Staphylococcus aureus [15] = test: Antimicrobial activity against intracellular hospital acquired methicillin-resistant Staphylococcus aureus ATCC 33591 infected in activated human THP-1 cells assessed as decrease in bacterial count from original inoculum at high compound concentration after 24 hrs at pH 7.4; format: functional
Outline: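 THP-1 cells activated by 24-h culture with phorbol myristate acetate 2 mg/liter, then infected like unactivated THP-1. Cloxacillin dose range in mg/liter for 24 h. CFU per mg cell protein relative to the original inoculum, n = 3. Emin and Emax extrapolated from a Hill fit (slope 1), with EC50 as total drug; static concentration by graphical interpolation.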

Staphylococcus aureus [16] = test: Antimicrobial activity against hospital acquired methicillin-resistant Staphylococcus aureus ATCC 33591 infected in human THP-1 cells assessed as increase in bacterial count from original inoculum at low compound concentration after 24 hrs at pH 5.5; format: functional; outline: as §2
Staphylococcus aureus [17] = test: Antimicrobial activity against intracellular beta-lactamase negative methicillin-susceptible Staphylococcus aureus ATCC 25923 infected in human keratinocytes assessed as increase in bacterial count from original inoculum at low compound concentration after 24 hrs at pH 7.4; format: functional
Outline: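 Primary human skin keratinocytes or Calu-3 bronchial epithelial cells infected with MSSA ATCC 25923 at 5 × 10⁷ to 1 × 10⁸ bacteria/ml, 2 h internalization. Postphagocytosis inoculum 1.5 × 10⁶ to 3.0 × 10⁶ CFU/mg protein. Cloxacillin concentration range for 24 h; CFU/mg protein change vs. inoculum (n = 3). Hill fit gives Emin/Emax; static concentration by graphical interpolation.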

Staphylococcus aureus [18] = test: Bacteriostatic activity against hospital acquired methicillin-resistant and vancomycin-intermediate Staphylococcus aureus NRS18 infected in human THP-1 cells assessed as decrease in bacterial growth after 24 hrs at pH 5.5; format: functional; outline: as §5
Staphylococcus aureus [19] = test: Antimicrobial activity against hospital acquired methicillin-resistant and vancomycin-intermediate Staphylococcus aureus NRS18 obtained from patient with wound, skin and soft tissue infection by broth microdilution method at pH 7.4; format: functional; outline: as §3

Cc1onc(-c2ccccc2Cl)c1C(=O)N[C@@H]1C(=O)N2[C@@H]1SC(C)(C)[C@@H]2C(=O)O [CLOXACILLIN]
log10cfu (Staphylococcus aureus [1]): 2.63 | MIC (Staphylococcus aureus [2]): 16 µg/mL (≈ 36.7 µM) | log10cfu (Staphylococcus aureus [3]): 0.6 | EC50 (Staphylococcus aureus [4]): 5.33 ×MIC | log10cfu (Staphylococcus aureus [5]): 0.45 | EC50 (Staphylococcus aureus [6]): 4.44 ×MIC | MIC (Staphylococcus aureus [7]): 0.25 µg/mL (≈ 0.574 µM) | log10cfu (Staphylococcus aureus [8]): 1.96 | log10cfu (Staphylococcus aureus [9]): 2.68 | MIC (Staphylococcus aureus [10]): > 512 µg/mL | MIC (Staphylococcus aureus [11]): 0.06 µg/mL (≈ 0.138 µM) | MIC (Staphylococcus aureus [12]): 0.25 µg/mL (≈ 0.574 µM) | Activity (Staphylococcus aureus [13]): 17.8 ×MIC | log10cfu (Staphylococcus aureus [14]): 0.77 | log10cfu (Staphylococcus aureus [15]): 0.7 | log10cfu (Staphylococcus aureus [16]): 2.27 | log10cfu (Staphylococcus aureus [17]): 2.64 | Activity (Staphylococcus aureus [18]): 14.1 ×MIC | MIC (Staphylococcus aureus [19]): 8 µg/mL (≈ 18.4 µM)
